These results are taken from ChEMBL document CHEMBL1165965, “Synthesis and structure-activity relationships of 1,2,3,4-tetrahydropyrido[2,3-b]pyrazines as potent and selective inhibitors of the anaplastic lymphoma kinase” (Bioorg Med Chem, 2010).

Assay [1] addresses T1, Serine/threonine-protein kinase D1 (Homo sapiens) (UniProt Q15139).
T1 sequence (whole entry): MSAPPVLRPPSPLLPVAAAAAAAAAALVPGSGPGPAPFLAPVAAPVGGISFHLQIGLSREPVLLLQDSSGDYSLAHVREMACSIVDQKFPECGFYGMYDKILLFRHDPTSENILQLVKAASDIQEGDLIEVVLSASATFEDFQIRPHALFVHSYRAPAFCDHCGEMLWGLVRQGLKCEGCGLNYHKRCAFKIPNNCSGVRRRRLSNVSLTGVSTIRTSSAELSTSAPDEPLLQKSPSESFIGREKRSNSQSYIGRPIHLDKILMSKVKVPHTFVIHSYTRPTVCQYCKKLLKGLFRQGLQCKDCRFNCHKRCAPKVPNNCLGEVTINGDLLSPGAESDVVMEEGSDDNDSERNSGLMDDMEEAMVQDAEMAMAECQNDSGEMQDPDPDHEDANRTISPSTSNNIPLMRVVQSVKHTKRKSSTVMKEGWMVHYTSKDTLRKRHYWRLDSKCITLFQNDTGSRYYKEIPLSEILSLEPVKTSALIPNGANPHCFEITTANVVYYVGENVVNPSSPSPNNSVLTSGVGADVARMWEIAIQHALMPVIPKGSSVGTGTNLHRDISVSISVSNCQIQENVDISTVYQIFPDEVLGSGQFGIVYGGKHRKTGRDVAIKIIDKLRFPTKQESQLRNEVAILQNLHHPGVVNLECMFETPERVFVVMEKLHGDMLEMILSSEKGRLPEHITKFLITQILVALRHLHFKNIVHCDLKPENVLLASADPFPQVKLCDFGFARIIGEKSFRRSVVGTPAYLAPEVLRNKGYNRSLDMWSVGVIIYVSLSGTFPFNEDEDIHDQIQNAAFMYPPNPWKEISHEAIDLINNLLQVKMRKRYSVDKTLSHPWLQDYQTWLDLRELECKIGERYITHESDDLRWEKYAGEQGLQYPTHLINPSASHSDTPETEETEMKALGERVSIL
As to the kind of experiment: Inhibition of PRKD1 at 1 uM.

For assay [2], the target named is T2, Serine/threonine-protein kinase RIO3 (Homo sapiens) (UniProt O14730).
T2 sequence (whole entry): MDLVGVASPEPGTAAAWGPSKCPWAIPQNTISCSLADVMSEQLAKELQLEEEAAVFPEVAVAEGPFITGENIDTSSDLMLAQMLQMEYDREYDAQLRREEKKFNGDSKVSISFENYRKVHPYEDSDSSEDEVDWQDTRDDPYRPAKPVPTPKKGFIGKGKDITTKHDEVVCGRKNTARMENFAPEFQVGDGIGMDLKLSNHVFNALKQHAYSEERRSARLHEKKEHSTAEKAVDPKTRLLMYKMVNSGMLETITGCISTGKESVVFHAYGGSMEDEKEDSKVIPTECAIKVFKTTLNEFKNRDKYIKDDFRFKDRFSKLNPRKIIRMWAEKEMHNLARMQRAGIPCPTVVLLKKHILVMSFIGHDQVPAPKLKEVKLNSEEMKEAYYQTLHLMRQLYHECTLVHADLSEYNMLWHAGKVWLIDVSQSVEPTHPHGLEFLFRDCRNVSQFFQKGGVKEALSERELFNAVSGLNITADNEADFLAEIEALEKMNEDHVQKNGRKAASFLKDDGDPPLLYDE
As to the kind of experiment: Inhibition of RIOK3 at 1 uM.

The target of assay [3] is Serine/threonine-protein kinase Nek7 (Homo sapiens) (UniProt Q8TDX7). Briefly: Inhibition of NEK7 at 1 uM.
Assay [4] has as its target Focal adhesion kinase 1 (Homo sapiens) (UniProt Q05397). As to the kind of experiment: Inhibition of FAK at 1 uM. The method, boiled down:
(§1)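 Single-concentration screen using Ambit Bioscience KINOMEscan technology across a panel of 250–400 kinases. Per-kinase inhibition from this screen was summarized as S(90), the fraction of kinases inhibited by more than 90%.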

The target in assay [5] is T3, Dual specificity mitogen-activated protein kinase kinase 3 (Homo sapiens) (UniProt P46734).
T3 sequence (whole entry): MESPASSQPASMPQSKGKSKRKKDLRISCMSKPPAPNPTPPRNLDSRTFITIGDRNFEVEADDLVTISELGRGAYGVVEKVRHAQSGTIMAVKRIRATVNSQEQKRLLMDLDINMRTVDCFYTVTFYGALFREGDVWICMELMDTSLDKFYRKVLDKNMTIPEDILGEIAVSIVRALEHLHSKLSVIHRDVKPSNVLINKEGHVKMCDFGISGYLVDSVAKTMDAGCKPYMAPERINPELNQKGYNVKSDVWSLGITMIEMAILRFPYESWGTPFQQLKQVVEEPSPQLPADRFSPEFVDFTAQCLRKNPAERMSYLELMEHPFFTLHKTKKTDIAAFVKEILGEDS
Briefly: Inhibition of MEK3 at 1 uM.

Assay [6] concerns Epidermal growth factor receptor (Homo sapiens), P00533 [G719S]. Briefly: Inhibition of EGFR G719S mutant at 1 uM. The assay is classed as protein assay. In a few lines:
as §1

In assay [7] the target is T4, Activin receptor type-1B (Homo sapiens) (UniProt P36896).
T4 sequence (whole entry): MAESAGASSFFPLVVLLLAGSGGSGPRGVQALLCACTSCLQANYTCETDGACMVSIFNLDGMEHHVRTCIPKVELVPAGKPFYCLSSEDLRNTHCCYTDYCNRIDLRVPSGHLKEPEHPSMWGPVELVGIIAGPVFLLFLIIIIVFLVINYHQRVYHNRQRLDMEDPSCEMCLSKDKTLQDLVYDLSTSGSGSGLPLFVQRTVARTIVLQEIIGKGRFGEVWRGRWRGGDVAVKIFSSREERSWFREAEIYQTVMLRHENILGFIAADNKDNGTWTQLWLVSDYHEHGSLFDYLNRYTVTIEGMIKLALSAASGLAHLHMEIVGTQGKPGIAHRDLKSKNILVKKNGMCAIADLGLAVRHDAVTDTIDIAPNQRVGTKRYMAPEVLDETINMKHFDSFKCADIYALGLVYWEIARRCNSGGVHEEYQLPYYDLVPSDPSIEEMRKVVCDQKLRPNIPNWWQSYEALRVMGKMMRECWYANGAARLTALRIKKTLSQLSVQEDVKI
As to the kind of experiment: Inhibition of ACVR1B at 1 uM. The method, boiled down:
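Ambit KINOMEscan screen at a single concentration across a 250–400 kinase panel, recorded as percent inhibition. Selectivity was expressed as S(90), the fraction of kinases inhibited >90%.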

Assay [8] addresses Microtubule-associated serine/threonine-protein kinase 1 (Homo sapiens) (UniProt Q9Y2H9). As to the kind of experiment: Inhibition of MAST1 at 1 uM.
Assay [9] addresses NT-3 growth factor receptor (Homo sapiens) (UniProt Q16288). As to the kind of experiment: Inhibition of TRKC at 1 uM.
In assay [10] the target is MAP/microtubule affinity-regulating kinase 3 (Homo sapiens) (UniProt P27448). As to the kind of experiment: Inhibition of MARK3 at 1 uM. In a few lines: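 Kinase-panel screen using KINOMEscan technology, with 250–400 kinases per panel. Each compound was tested at a single concentration, and inhibition of each kinase was recorded. Selectivity was summarised as S(90), the fraction of kinases inhibited by more than 90%.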

For orientation: inhibition means the drop in the measured response relative to a control, in per cent. A higher inhibition goes with a strong effect.

Sequence of MAP/microtubule affinity-regulating kinase 3 (Homo sapiens) (P27448 whole entry, looked up): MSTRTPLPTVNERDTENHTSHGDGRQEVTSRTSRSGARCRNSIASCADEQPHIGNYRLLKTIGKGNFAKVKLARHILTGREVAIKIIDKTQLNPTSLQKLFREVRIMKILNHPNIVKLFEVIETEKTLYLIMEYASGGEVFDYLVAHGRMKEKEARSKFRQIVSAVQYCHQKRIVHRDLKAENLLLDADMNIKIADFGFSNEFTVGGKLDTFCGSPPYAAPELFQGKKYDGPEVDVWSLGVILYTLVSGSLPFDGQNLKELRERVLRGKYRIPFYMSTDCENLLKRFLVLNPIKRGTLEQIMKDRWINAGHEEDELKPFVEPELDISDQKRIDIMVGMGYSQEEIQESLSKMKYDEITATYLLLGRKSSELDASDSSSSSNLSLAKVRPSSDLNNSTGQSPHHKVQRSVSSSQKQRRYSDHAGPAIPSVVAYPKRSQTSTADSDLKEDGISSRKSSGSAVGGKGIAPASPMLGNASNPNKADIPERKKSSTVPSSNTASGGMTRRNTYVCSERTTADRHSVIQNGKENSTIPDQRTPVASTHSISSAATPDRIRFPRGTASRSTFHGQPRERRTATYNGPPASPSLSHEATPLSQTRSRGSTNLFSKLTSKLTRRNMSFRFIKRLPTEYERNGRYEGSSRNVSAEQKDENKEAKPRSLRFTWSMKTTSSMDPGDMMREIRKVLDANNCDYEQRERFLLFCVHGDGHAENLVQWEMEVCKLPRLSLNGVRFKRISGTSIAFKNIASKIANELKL
Sequence of Serine/threonine-protein kinase Nek7 (Homo sapiens) (Q8TDX7 whole entry, looked up): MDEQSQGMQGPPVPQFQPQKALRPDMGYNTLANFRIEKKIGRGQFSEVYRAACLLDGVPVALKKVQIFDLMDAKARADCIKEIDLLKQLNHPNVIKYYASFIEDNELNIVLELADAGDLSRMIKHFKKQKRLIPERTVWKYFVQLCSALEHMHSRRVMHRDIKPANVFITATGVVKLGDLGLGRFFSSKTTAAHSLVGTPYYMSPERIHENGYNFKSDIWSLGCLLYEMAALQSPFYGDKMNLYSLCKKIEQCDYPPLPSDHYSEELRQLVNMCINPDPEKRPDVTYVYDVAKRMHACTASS
Sequence of Focal adhesion kinase 1 (Homo sapiens) (Q05397 2-1052 limits assumed): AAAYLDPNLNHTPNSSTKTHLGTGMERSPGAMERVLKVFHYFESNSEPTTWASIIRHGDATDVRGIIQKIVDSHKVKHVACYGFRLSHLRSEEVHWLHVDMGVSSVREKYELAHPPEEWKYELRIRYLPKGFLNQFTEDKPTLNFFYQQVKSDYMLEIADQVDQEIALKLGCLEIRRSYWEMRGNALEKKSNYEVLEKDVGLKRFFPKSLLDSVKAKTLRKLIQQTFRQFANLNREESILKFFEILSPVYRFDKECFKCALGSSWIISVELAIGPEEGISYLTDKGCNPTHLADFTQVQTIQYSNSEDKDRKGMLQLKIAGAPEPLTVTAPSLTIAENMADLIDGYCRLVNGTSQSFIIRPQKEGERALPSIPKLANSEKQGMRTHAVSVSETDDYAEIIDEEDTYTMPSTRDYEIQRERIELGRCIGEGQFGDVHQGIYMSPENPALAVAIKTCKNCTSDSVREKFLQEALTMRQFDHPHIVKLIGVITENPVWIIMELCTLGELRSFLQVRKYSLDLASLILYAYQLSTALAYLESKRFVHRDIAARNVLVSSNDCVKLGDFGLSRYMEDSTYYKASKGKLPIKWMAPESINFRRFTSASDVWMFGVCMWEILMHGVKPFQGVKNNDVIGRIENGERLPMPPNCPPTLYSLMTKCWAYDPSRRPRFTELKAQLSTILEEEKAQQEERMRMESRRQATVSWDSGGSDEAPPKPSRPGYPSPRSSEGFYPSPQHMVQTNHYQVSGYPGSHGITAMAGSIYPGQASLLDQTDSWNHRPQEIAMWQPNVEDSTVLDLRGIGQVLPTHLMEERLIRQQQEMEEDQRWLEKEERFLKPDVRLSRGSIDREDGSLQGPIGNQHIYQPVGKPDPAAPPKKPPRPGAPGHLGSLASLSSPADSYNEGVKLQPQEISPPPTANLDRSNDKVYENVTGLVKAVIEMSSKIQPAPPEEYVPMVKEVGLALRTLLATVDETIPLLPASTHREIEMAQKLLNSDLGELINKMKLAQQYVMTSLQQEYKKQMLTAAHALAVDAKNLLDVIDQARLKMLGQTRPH
Sequence of NT-3 growth factor receptor (Homo sapiens) (Q16288 32-839 limits assumed): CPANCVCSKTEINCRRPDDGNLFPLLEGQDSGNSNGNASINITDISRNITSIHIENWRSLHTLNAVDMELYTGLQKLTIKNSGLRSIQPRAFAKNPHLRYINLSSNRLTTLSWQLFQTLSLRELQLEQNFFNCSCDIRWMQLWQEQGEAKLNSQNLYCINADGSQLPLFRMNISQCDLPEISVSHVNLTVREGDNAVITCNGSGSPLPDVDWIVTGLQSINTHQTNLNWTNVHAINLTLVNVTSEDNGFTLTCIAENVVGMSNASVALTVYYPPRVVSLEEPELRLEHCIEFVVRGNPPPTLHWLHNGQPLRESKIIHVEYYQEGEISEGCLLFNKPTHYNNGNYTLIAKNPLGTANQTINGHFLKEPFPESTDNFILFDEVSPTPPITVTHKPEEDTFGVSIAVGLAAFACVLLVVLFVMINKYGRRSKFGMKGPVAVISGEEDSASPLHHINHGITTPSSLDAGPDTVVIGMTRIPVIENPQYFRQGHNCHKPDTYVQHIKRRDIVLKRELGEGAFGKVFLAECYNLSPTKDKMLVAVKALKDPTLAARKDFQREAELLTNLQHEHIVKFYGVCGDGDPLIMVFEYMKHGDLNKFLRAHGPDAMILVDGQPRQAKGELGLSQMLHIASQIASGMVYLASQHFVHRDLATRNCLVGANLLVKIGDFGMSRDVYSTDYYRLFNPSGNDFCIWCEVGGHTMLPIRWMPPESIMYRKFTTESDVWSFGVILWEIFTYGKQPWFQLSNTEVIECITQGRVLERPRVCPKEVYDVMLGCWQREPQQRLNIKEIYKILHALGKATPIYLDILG
Sequence of Epidermal growth factor receptor (Homo sapiens), P00533 [G719S] (P00533 whole entry G719S): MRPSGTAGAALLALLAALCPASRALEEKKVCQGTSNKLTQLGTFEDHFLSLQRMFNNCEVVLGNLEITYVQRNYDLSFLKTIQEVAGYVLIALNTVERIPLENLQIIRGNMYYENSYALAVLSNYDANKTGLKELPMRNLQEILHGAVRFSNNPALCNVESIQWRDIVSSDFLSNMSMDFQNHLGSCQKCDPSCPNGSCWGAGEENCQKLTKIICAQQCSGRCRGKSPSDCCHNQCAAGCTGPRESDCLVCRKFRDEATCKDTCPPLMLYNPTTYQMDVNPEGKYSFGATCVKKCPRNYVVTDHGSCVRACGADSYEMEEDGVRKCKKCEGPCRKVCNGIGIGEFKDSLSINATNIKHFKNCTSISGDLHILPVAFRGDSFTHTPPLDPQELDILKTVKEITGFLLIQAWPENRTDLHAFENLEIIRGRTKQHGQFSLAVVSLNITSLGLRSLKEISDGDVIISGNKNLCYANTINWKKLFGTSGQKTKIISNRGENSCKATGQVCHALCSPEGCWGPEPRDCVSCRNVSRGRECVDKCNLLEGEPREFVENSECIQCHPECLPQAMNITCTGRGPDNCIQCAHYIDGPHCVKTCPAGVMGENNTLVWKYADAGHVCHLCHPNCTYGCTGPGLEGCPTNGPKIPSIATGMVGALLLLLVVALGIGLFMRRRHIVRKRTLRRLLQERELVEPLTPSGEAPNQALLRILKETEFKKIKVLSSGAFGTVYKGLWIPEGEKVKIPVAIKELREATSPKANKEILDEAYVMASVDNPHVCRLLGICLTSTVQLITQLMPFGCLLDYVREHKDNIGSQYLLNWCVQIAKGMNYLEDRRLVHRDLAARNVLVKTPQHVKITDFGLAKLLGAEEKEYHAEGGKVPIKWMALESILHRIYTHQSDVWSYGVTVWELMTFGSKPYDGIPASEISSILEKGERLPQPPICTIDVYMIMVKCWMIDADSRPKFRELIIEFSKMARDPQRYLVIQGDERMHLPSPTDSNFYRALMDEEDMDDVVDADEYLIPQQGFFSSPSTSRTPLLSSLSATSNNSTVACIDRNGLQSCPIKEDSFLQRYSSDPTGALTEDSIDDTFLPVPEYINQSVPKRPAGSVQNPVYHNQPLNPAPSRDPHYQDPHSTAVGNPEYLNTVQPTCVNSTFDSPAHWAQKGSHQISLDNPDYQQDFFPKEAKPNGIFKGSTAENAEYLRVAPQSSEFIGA

Turning to `FC(F)(F)c1ccc(Cl)cc1CN1CCNc2ncc(-c3ccnc(N4CCNCC4)c3)cc21`, the inhibition in assay [1] is less than 50%; in assay [2], less than 50%; in assay [3], less than 50%; in assay [4], 100%; in assay [5], less than 50%; in assay [6], less than 50%. Moreover, the inhibition in assay [7], in [8], in assay [9] and in [10] was less than 50% in each case.

Regarding `CN1CCN(c2ccc(-c3cnc4c(c3)N(Cc3cc(F)ccc3F)CCN4)cn2)CC1`, the inhibition in [1] was 67%; in assay [2], less than 50%; in [3] it was less than 50%; in assay [4] it was 67.2%; in assay [5] it was less than 50%; in assay [6], less than 50%. The inhibition in [7], in assay [8], in assay [9] and in [10] was less than 50% in each case.

For the compound `CN1CCN(c2ccc(-c3cnc4c(c3)N(Cc3cc(Cl)ccc3Cl)CCN4)cn2)CC1`, the inhibition in assay [1] is less than 50%; in [2] it was less than 50%; in [3], less than 50%; in assay [4] it was 94%; in assay [5], less than 50%; in assay [6], less than 50%. The inhibition in [7], in assay [8], in assay [9] and in assay [10] was less than 50% throughout.

`O=C(O)c1ccc(-c2cnc3c(c2)N(Cc2cc(Cl)ccc2C(F)(F)F)CCN3)cc1`: the inhibition in assay [2], in assay [6], in assay [7], in assay [9] and in assay [10] was less than 50% in each case.

As to `CN1CCN(c2ccc(-c3cnc4c(c3)N(Cc3cc(Cl)ccc3C(F)(F)F)CCN4)cn2)CC1`, the inhibition in assay [1] is less than 50%; in assay [2], less than 50%; in assay [3], less than 50%; in [4], 98%; in assay [5] it was less than 50%; in assay [6] it was less than 50%. Besides, the inhibition in assay [7], in assay [8], in [9] and in [10] was less than 50% throughout.

On to `COC1CCN(C(=O)c2ccc(-c3cnc4c(c3)N(Cc3cc(Cl)ccc3C(F)(F)F)CCN4)cc2)CC1`, for which the inhibition was less than 50% in assay [2]; 94% in [4]; less than 50% in [6]; less than 50% in assay [7]; less than 50% in assay [9]; less than 50% in assay [10].

As to `O=C(c1ccc(-c2cnc3c(c2)N(Cc2cc(Cl)ccc2C(F)(F)F)CCN3)cc1)N1CCC(N2CCCC2)CC1`, the inhibition was less than 50% in assay [2]; 98.9% in [4]; less than 50% in assay [6]; less than 50% in assay [7]; less than 50% in assay [9]; less than 50% in assay [10].

Take `CN1CCN(c2ccc(-c3cnc4c(c3)N(Cc3c(F)ccc(F)c3Cl)CCN4)cn2)CC1`: the inhibition in [1] is 67%; in assay [2], less than 50%; in assay [3], less than 50%; in assay [4], 83%; in assay [5] it was less than 50%; in assay [6] it was less than 50%. The inhibition in assay [7], in [8], in assay [9] and in assay [10] was less than 50% throughout.

Take `O=C(c1ccc(-c2cnc3c(c2)N(Cc2cc(Cl)ccc2C(F)(F)F)CCN3)cc1)N1CCCCC1`: the inhibition in assay [2] is less than 50%; in assay [4], 84.4%; in assay [6], less than 50%; in assay [7], less than 50%; in [9], less than 50%; in assay [10], less than 50%.

On to `CC(=O)N1CCN(c2cc(-c3cnc4c(c3)N(Cc3cc(Cl)ccc3C(F)(F)F)CCN4)ccn2)CC1`, for which the inhibition in [1] was less than 50%; in assay [2], less than 50%; in assay [3], less than 50%; in [4], 100%; in assay [5], less than 50%; in assay [6] it was less than 50%. Moreover, the inhibition in assay [7], in [8], in assay [9] and in assay [10] was less than 50% each time.
